# Reference: ChEMBL document CHEMBL4627281, “A small molecule inhibitor of PCSK9 that antagonizes LDL receptor binding via interaction with a cryptic PCSK9 binding groove” (Bioorg Med Chem, 2020)
# The source made the active and inactive calls. The rule behind the calls is not given here.
# Tests used:
# PCSK9/LDLR = PCSK9/LDLR (Homo sapiens, UniProt Q8NBP7); experiment: Inhibition of recombinant human His-tagged PCSK9 interaction with recombinant LDLR AB domain (unknown origin) measured after 3 hrs by horseradish peroxidase-coupled TMB substrate based spectrophotometry; assay type: protein assay
# Sequence of PCSK9/LDLR (Q8NBP7 31-152 limits assumed): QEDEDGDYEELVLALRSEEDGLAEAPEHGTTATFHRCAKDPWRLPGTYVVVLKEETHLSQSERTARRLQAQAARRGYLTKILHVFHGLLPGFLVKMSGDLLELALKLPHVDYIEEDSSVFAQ
# Sequence of PCSK9/LDLR (Q8NBP7 153-692 limits assumed): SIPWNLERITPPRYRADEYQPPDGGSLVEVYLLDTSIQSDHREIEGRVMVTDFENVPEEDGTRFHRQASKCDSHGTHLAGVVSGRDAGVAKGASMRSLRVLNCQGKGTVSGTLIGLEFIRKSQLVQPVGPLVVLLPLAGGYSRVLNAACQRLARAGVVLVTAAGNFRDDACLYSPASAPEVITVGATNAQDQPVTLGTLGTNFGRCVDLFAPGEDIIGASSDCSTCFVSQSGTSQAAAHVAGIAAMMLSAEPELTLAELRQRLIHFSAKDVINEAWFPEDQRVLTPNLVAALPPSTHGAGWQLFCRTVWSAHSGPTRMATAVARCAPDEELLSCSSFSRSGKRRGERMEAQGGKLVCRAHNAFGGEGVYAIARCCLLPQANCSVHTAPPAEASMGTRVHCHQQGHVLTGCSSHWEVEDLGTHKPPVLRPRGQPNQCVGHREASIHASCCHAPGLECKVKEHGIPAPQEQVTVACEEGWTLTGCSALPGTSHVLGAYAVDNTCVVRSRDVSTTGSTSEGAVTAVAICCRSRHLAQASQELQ
# Sequence of PCSK9/LDLR (P01130 22-860 partner limits assumed): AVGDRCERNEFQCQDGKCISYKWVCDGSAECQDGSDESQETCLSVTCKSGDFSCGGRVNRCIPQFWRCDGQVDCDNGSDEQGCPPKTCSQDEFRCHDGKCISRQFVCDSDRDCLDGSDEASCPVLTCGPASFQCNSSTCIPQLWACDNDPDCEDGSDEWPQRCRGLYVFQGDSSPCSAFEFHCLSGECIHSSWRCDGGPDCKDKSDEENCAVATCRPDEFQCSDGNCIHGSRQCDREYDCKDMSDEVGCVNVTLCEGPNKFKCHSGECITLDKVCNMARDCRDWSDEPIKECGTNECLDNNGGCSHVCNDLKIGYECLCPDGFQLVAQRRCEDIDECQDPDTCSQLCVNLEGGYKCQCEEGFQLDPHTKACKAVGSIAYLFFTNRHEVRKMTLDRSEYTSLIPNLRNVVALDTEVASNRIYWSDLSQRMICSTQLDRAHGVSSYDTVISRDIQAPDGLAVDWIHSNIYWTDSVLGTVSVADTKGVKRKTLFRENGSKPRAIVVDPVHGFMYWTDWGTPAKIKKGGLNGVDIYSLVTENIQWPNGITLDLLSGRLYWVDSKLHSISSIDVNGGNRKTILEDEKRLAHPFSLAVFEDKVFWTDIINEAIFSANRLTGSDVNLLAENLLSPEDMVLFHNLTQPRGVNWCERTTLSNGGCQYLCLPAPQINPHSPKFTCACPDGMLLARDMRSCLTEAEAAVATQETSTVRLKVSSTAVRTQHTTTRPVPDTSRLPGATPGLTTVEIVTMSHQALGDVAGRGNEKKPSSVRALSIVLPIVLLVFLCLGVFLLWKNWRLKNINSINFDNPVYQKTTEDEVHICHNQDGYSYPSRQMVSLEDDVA
# Summary of the method: (§1)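 ELISA plates pre-coated with LDLR-EGF-AB domain. Compounds serially diluted from 10 mM DMSO stocks in reaction buffer, with 7 ng His-tagged human PCSK9 added, 3 h at room temperature with shaking. Binding detected with biotinylated anti-His antibody (1 h), then HRP-streptavidin (20 min), then substrate (15 min); absorbance read at 450/540 nm. IC50 taken from the % inhibition curve.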
# [1] = target: Mast/stem cell growth factor receptor Kit (Homo sapiens, UniProt P10721); experiment: Inhibition of recombinant human N-terminal GST-tagged c-Kit (544 to end residues) expressed in baculovirus infected Sf21 insect cells using FAM-labelled P22 peptide as substrate preincubated for 10 mins followed by substrate addition and measured after 1 hr in presence of ATP by fluorescence assay
# [2] = target: Tyrosine-protein kinase ABL1 (Homo sapiens, UniProt P00519); experiment: (§2) Inhibition of recombinant human N-terminal His-tagged Abl (2 to 1130 residues) expressed in baculovirus expression system using FAM-labelled P2 peptide as substrate preincubated for 10 mins followed by substrate addition and measured after 1 hr in presence of ATP by fluorescence assay
# Sequence of Tyrosine-protein kinase ABL1 (P00519 whole entry, the tested form may be a part): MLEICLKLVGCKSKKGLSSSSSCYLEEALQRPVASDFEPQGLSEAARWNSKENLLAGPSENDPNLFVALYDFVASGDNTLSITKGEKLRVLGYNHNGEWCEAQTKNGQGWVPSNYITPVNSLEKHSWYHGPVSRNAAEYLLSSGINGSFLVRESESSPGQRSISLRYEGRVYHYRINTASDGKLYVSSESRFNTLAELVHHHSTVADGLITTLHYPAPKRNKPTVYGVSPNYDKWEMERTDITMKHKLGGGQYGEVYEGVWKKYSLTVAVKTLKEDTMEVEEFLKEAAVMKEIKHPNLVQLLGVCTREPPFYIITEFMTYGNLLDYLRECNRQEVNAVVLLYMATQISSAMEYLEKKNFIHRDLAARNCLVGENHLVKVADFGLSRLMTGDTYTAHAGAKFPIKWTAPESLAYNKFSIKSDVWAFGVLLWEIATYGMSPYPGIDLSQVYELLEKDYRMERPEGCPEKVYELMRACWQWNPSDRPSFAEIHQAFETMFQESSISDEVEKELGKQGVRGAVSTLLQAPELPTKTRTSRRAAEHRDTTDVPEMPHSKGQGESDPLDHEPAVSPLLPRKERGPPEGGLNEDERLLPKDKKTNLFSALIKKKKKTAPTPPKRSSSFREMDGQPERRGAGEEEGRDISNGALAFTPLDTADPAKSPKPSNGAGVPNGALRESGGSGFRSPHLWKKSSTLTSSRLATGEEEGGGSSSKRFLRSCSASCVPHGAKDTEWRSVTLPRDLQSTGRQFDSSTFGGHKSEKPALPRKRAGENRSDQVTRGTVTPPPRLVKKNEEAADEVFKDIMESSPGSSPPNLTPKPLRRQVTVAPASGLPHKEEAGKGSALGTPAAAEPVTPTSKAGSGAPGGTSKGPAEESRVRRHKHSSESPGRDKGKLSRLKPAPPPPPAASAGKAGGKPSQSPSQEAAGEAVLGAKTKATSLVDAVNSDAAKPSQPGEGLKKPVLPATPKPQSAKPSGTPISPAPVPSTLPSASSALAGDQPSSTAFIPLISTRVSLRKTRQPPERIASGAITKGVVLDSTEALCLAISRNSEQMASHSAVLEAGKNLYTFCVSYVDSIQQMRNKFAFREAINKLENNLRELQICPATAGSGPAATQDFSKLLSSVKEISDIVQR
# [3] = target: Platelet-derived growth factor receptor beta (Homo sapiens, UniProt P09619); experiment: as §2, with “GST-tagged PDGFRbeta cytoplasmic domain (557” for “His-tagged Abl (2”, “1106” for “1130”, “P22” for “P2”
# Sequence of Platelet-derived growth factor receptor beta (P09619 whole entry, the tested form may be a part): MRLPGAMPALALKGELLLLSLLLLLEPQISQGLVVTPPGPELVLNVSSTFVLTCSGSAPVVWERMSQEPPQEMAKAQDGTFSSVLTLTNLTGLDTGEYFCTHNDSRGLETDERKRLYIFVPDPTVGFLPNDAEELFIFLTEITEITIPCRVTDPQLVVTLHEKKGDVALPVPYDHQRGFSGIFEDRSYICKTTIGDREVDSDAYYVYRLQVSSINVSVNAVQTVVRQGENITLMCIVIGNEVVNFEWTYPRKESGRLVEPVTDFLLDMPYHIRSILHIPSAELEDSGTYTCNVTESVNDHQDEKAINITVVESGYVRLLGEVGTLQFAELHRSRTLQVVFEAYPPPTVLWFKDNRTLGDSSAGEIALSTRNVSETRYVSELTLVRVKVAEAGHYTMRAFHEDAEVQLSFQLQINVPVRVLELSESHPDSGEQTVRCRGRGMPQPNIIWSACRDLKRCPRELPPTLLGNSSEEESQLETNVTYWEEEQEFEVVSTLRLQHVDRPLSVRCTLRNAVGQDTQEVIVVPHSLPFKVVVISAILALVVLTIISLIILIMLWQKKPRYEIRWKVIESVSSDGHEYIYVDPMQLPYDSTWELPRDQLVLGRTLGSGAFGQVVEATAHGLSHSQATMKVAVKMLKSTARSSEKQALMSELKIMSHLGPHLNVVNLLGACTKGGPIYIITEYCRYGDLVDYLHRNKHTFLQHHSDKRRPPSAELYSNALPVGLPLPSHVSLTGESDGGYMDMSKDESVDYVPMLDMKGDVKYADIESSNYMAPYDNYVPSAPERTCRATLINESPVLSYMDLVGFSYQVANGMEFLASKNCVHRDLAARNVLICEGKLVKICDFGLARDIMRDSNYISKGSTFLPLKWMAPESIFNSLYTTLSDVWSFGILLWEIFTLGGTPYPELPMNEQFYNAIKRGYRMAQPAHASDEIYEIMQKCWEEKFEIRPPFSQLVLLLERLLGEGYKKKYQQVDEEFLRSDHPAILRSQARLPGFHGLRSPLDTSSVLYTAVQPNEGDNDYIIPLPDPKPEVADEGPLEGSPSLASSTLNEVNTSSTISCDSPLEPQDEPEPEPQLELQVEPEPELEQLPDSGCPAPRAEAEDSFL
# [4] = target: Proto-oncogene tyrosine-protein kinase Src (Homo sapiens, UniProt P12931); experiment: Inhibition of recombinant human full-length N-terminal GST-tagged SRC (1 to 536 residues) expressed in baculovirus expression system using FAM-labelled P4 peptide as substrate preincubated for 10 mins followed by substrate addition and measured after 1 hr in presence of ATP by fluorescence assay
# Sequence of Proto-oncogene tyrosine-protein kinase Src (P12931 2-536 limits assumed): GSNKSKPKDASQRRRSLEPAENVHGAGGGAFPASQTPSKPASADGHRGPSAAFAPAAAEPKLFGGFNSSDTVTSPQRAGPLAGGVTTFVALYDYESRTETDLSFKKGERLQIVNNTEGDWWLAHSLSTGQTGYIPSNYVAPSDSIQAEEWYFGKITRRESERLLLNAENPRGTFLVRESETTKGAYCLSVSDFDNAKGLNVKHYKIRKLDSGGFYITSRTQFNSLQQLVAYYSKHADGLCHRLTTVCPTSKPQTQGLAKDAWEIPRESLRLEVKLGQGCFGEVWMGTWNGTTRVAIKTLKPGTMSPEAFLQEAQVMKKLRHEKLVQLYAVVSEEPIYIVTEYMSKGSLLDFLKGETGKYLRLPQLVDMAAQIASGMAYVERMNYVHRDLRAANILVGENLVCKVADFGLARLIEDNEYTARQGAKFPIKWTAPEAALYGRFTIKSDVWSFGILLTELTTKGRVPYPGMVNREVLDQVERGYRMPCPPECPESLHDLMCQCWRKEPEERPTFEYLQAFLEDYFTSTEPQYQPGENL
# [5] = Clearance in CD1 mouse at 0.4 mg/kg, iv administered as cassette dose measured upto 24 hrs by LC-MS/MS analysis; assay type: ADME, organism-based; conditions: in vivo
# Summary of the method: (§3)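 Male CD1 mice (second cassette 28–29 g, 7–8 weeks) given one IV 5-in-1 cassette at 0.4 mg/kg per compound in 5% DMAC/5% Solutol HS15/90% saline. Blood (~20 µL) into K2EDTA from the facial vein at 0.083–24 h, terminal bleed by cardiac puncture under isoflurane. Blood diluted with deionised water, stored at −80 °C, analysed by positive-ESI mass spectrometry.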
# [6] = Volume of distribution at steady state in CD1 mouse at 0.4 mg/kg, iv administered as cassette dose measured upto 24 hrs by LC-MS/MS analysis; assay type: ADME, organism-based; conditions: in vivo, read-out: Vdss; summary of the method: as §3
# [7] = Terminal half life in CD1 mouse at 0.4 mg/kg, iv administered as cassette dose measured upto 24 hrs by LC-MS/MS analysis; assay type: ADME, organism-based; conditions: in vivo, read-out: beta t1/2 (converted); summary of the method: as §3
# [8] = AUClast in CD1 mouse at 0.4 mg/kg, iv administered as cassette dose measured upto 24 hrs by LC-MS/MS analysis; assay type: ADME, organism-based; parameters: time < 24 hr, dose 0.4 mg/kg, route intravenous; conditions: in vivo; summary of the method: as §3
# [9] = AUCinfinity in CD1 mouse at 0.4 mg/kg, iv administered as cassette dose measured upto 24 hrs by LC-MS/MS analysis; assay type: ADME, organism-based; parameters: dose 0.4 mg/kg, route intravenous, time infinity; conditions: in vivo; summary of the method: as §3
# [10] = Mean residence time (0 to infinity) in CD1 mouse at 0.4 mg/kg, iv administered as cassette dose measured upto 24 hrs by LC-MS analysis; assay type: ADME, organism-based; conditions: in vivo; summary of the method: as §3
# [11] = test system: PCSK9/LDLR (Homo sapiens), Q8NBP7+P01130 [D374Y]; experiment: Inhibition of PCSK9 D374Y mutant (unknown origin) and LDLR protein-protein interaction in human HepG2 cells assessed as increase in Bodipy FL-labelled LDL uptake preincubated for 16 hrs followed by Bodipy FL-labelled LDL addition and measured after 4 hrs by fluorescence assay; assay type: cell-based
# Summary of the method: (§4)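 HepG2 cells seeded at 2 × 10^5 cells/mL and attached overnight, then incubated 16 h with PCSK9-D374Y (2 μg/mL) plus compound (0.1 or 1 µM). Medium replaced with 10 μg/mL Bodipy FL LDL for 4 h. Cells washed with warm PBS; fluorescence read at ex 485/em 530 nm. Mean ± S.D.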
# [12] = target: PCSK9/LDLR (Homo sapiens) (UniProt Q8NBP7+P01130); experiment: Inhibition of recombinant human His-tagged PCSK9 interaction with recombinant LDLR AB domain (unknown origin) at higher concentration measured after 3 hrs by horseradish peroxidase-coupled TMB substrate based spectrophotometry relative to control; assay type: protein assay; summary of the method: as §1
# [13] = test system: PCSK9/LDLR (Homo sapiens), Q8NBP7+P01130 [D374Y]; experiment: Inhibition of PCSK9 D374Y mutant (unknown origin) and LDLR protein-protein interaction in human HepG2 cells assessed as increase in Bodipy FL-labelled LDL uptake at 0.1 or 1 uM preincubated for 16 hrs followed by Bodipy FL-labelled LDL addition and measured after 4 hrs by fluorescence assay; assay type: cell-based; summary of the method: as §4
SMILES,IC50 (PCSK9/LDLR),IC50 [1],IC50 [2],IC50 [3],IC50 [4],clearance [5],Vd [6],half-life [7],AUC(0-t) at 24 h [8],AUC(0-inf) [9],MRT inf [10],inhibition [11],Imax [12],inhibition [13]
Cc1cn(-c2cc(CN3CCCC[C@H]3C(=O)O)cc(NC(=O)c3ccc(C)c(Nc4nccc(-c5ccc(F)cc5)n4)c3)c2)cn1,14 µM,> 10 µM,> 10 µM,> 10 µM,> 10 µM,–,–,–,–,–,–,–,–,–
Cc1cn(-c2cc(NC(=O)c3ccc(C)c(Nc4nccc(-c5ccccc5)n4)c3)cc(N3CCN(C)CC3)c2)cn1,0.758 µM,2.88 µM,> 10 µM,> 10 µM,> 10 µM,32.8 mL/min/kg,4.3 L/kg,2.21 h,189 ng·h/mL,204 ng·h/mL,2.16 h,Dose-dependent effect,> 35%,–
Cc1cn(-c2cc(NC(=O)c3ccc(C)c(Oc4ccccc4)c3)cc(C(F)(F)F)c2)cn1,13.4 µM,0.618 µM,> 10 µM,> 10 µM,> 10 µM,12.5 mL/min/kg,1.69 L/kg,2.15 h,508 ng·h/mL,541 ng·h/mL,2.27 h,–,–,–
Cc1ccc(C(=O)Nc2cc(N3CCN(C)CC3)cc(-n3cnc(C)c3)c2)cc1,26.3 µM,> 10 µM,> 10 µM,> 10 µM,> 10 µM,–,–,–,–,–,–,–,–,–
Cc1cn(-c2cc(NC(=O)c3ccc(C)c(Nc4nccc(-c5ccccc5)n4)c3)cc(N3CCNCC3)c2)cn1,0.491 µM,1.49 µM,–,1.51 µM,4.36 µM,52.5 mL/min/kg,3.74 L/kg,1.64 h,116 ng·h/mL,127 ng·h/mL,1.19 h,–,–,–
Cc1cn(-c2cc(CN3CCC[C@H](N)C3)cc(NC(=O)c3ccc(C)c(Nc4nccc(-c5ccc(F)cc5)n4)c3)c2)cn1,0.428 µM,1.96 µM,> 10 µM,2.04 µM,> 10 µM,23.5 mL/min/kg,13.3 L/kg,10.8 h,243 ng·h/mL,297 ng·h/mL,10.4 h,–,–,–
Cc1cn(-c2cc(NC(=O)c3ccc(C)c(Oc4ccccc4)c3)cc(N3CCN(C)CC3)c2)cn1,0.759 µM,> 10 µM,> 10 µM,7.66 µM,> 10 µM,17.5 mL/min/kg,9.26 L/kg,7.36 h,338 ng·h/mL,384 ng·h/mL,8.98 h,–,20%,inactive
Cc1cn(-c2cc(NC(=O)c3ccc(C)c(Nc4nccc(-c5cccnc5)n4)c3)cc(C(F)(F)F)c2)cn1 [NILOTINIB],9.8 µM,–,–,–,–,–,–,–,–,–,–,–,–,–
CCCCc1cc(NC(=O)c2ccc(C)c(Nc3nccc(-c4ccccc4)n3)c2)cc(-n2cnc(C)c2)c1,7.41 µM,0.302 µM,–,> 10 µM,> 10 µM,–,–,–,–,–,–,–,–,–
Cc1ccc(C(=O)Nc2cccc(N3CCN(C)CC3)c2)cc1Nc1nccc(-c2ccc(F)cc2)n1,3.29 µM,0.093 µM,> 10 µM,> 10 µM,> 10 µM,–,–,–,–,–,–,–,–,–
